Experimental data published in ChEMBL document CHEMBL4257565, “A phenotypic approach to the discovery of compounds that promote non-amyloidogenic processing of the amyloid precursor protein: Toward a new profile of indirect β-secretase inhibitors” (Eur J Med Chem, 2018).
Blank lines part the entries; values can stand above or below the compound they belong to. The source made the active and inactive calls. No cut-off for these calls is given here.

Tests used:
Beta-secretase 1 [1] = biological target: T1, Beta-secretase 1 (Homo sapiens, UniProt P56817); test: Inhibition of BACE1 in human SH-SY5Y cells harboring wild type APP695 assessed as reduction in amyloid beta (1 to 40) level after 24 hrs by ELISA method; assay type: cell-based
In short: (§1)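 Aβ1-40 and Aβ1-42 levels were measured by ELISA in APPwt-expressing SH-SY5Y cells after compound treatment.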

Beta-secretase 1 [2] = biological target: T1, Beta-secretase 1; test: Inhibition of BACE1 in human SH-SY5Y cells harboring wild type APP695 assessed as increase in alphaCTF level at 3 uM by Western blot method relative to chloroquine; assay type: cell-based
In short: (§2)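 APP C-terminal fragments (αCTFs and AICD) were detected by Western blot and scored as band intensity. Compounds were tested at 1, 3 and 10 µM.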

Beta-secretase 1 [3] = biological target: T1, Beta-secretase 1; test: Inhibition of BACE1 in human SH-SY5Y cells harboring wild type APP695 assessed as increase in AICD level at 3 uM by Western blot method relative to chloroquine; assay type: cell-based; in short: as §2
Primary neuron [4] = test: Inhibition of autophagy in C57BL6 mouse primary neuronal cells assessed as increase in p62 expression up to 5 uM after 24 hrs in presence of autophagic inhibitor BafA1 by DAPI staining based immunofluorescence assay; assay type: functional
In short: (§3)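 Cells were co-treated with compound and the autophagic flux inhibitor bafilomycin A1. p62 and LC3 accumulation were then assessed in SY5Y-APPwt cells and primary neurons.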

Primary neuron [5] = test: Inhibition of autophagy in C57BL6 mouse primary neuronal cells assessed as increase in lipidation of LC3-1 to LC3-2 at 3 uM after 24 hrs by DAPI staining based immunofluorescence assay; assay type: functional
In short: (§4)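 Autophagy markers were quantified against control: p62 expression and lipidation of LC3-I into LC3-II. Accumulation of p62- and LC3-positive vesicles was scored by immunofluorescence. This was done in SY5Y-APPwt cells and primary neurons.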

[6] = biological target: Beta-secretase 1 (Mus musculus) (UniProt P56818); test: Inhibition of BACE1 in C57BL6 mouse primary neuronal cells assessed as increase in mature APP level at 3 to 5 uM after 24 hrs by DAPI staining based immunofluorescence assay relative to control; parameters: scale not given: the % may be the effect or the level left
Beta-secretase 1 [7] = biological target: T1, Beta-secretase 1; test: Inhibition of BACE1 in human SH-SY5Y cells harboring wild type APP695 assessed as increase in alphaCTF level at 3 uM by Western blot method relative to untreated control; assay type: cell-based; in short: as §2
[8] = biological target: Beta-secretase 1 (Mus musculus) (UniProt P56818); test: Inhibition of BACE1 in C57BL6 mouse primary neuronal cells assessed as accumulation of APP-CTF level up to 5 uM after 24 hrs by DAPI staining based immunofluorescence assay
[9] = biological target: Beta-secretase 1 (Mus musculus) (UniProt P56818); test: Inhibition of BACE1 in C57BL6 mouse primary neuronal cells assessed as accumulation of AICD level up to 5 uM after 24 hrs by DAPI staining based immunofluorescence assay
Beta-secretase 1 [10] = biological target: T1, Beta-secretase 1; test: Inhibition of BACE1 in human SH-SY5Y cells harboring wild type APP695 assessed as accumulation of APP-CTF level up to 5 uM after 24 hrs by ELISA; assay type: cell-based
SH-SY5Y [11] = test: Inhibition of alpha secretase in human SH-SY5Y cells harboring wild type APP695 assessed as increase in sAPPalpha level up to 5 uM after 24 hrs by DAPI staining based electro-chemiluminescence immunoassay; assay type: cell-based
SH-SY5Y [12] = test: Inhibition of autophagy in human SH-SY5Y cells harboring wild type APP695 assessed as increase in p62 expression at 5 uM after 24 hrs by DAPI staining based immunofluorescence assay relative to control; assay type: functional; parameters: scale not given: the % may be the effect or the level left; in short: as §4
Beta-secretase 1 [13] = biological target: T1, Beta-secretase 1; test: Inhibition of BACE1 in human SH-SY5Y cells harboring wild type APP695 assessed as reduction in amyloid beta (1 to 42) level up to 5 uM after 24 hrs by ELISA; assay type: cell-based; in short: as §1
[14] = Cytotoxicity against C57BL6 mouse primary neuronal cells assessed as reduction in cell viability after 24 hrs by LDH assay; assay type: cell-based; settings: primary neuron
Beta-secretase 1 [15] = biological target: T1, Beta-secretase 1; test: Inhibition of BACE1 in human SH-SY5Y cells harboring wild type APP695 assessed as increase in AICD level at 3 uM by Western blot method relative to untreated control; assay type: cell-based; in short: as §2
Beta-secretase 1 [16] = biological target: T1, Beta-secretase 1; test: Inhibition of BACE1 in human SH-SY5Y cells harboring wild type APP695 assessed as increase in mature APP level at 5 uM after 24 hrs by ELISA relative to control; assay type: cell-based; parameters: scale not given: the % may be the effect or the level left; settings: in the assay text read “by Western blot” for “by ELISA”
In short: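 Full-length APP was resolved and detected with APP-C17 antiserum as two bands. The 110 kDa band is the immature, neosynthesized form and the 115 kDa band is the mature, glycosylated form. Both bands were quantified against the control condition. This was done in SH-SY5Y-APPwt cells and in primary neuronal cultures.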

Beta-secretase 1 [17] = biological target: T1, Beta-secretase 1; test: Inhibition of BACE1 in human SH-SY5Y cells harboring wild type APP695 assessed as reduction in amyloid beta (1 to 40) level up to 5 uM after 24 hrs by ELISA; assay type: cell-based; in short: as §1
SH-SY5Y [18] = test: Cytotoxicity against human SH-SY5Y cells harboring wild type APP695 assessed as reduction in cell viability after 24 hrs by LDH assay; assay type: cell-based
Primary neuron [19] = test: Inhibition of autophagy in C57BL6 mouse primary neuronal cells assessed as increase in p62 expression at 3 uM after 24 hrs by DAPI staining based immunofluorescence assay; assay type: functional; in short: as §4
SH-SY5Y [20] = test: Inhibition of autophagy in human SH-SY5Y cells harboring wild type APP695 assessed as increase in lipidation of LC3-1 to LC3-2 up to 5 uM after 24 hrs in presence of autophagic inhibitor BafA1 by DAPI staining based immunofluorescence assay; assay type: functional, cell-based; in short: as §3
Primary neuron [21] = test: Inhibition of autophagy in C57BL6 mouse primary neuronal cells assessed as increase in lipidation of LC3-1 to LC3-2 up to 5 uM after 24 hrs in presence of autophagic inhibitor BafA1 by DAPI staining based immunofluorescence assay; assay type: functional; in short: as §3
SH-SY5Y [22] = test: Inhibition of autophagy in human SH-SY5Y cells harboring wild type APP695 assessed as increase in lipidation of LC3-1 to LC3-2 at 5 uM after 24 hrs by DAPI staining based immunofluorescence assay relative to control; assay type: functional; parameters: scale not given: the % may be the effect or the level left
In short: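 SY5Y-APPwt cells treated at 5 µM alongside untreated control. LC3-I to LC3-II lipidation quantified from western blot bands. LC3- and p62-positive vesicles scored inside cells by immunofluorescence.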

Beta-secretase 1 [23] = biological target: T1, Beta-secretase 1; test: Inhibition of recombinant human BACE1 at 10 uM using Mca-S-E-[…]-L-D-AEF-R-K(Dnp)-R-R-NH2 as substrate after 60 mins by fluorescence assay relative to control
In short: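 BACE-1 enzymatic activity was followed by cleavage of the fluorogenic peptide Mca-S-E-V-N-L-D-AE-F-R-K(Dnp)-R-R-NH2.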

Beta-secretase 1 [24] = biological target: T1, Beta-secretase 1; test: Inhibition of BACE1 in human SH-SY5Y cells harboring wild type APP695 assessed as accumulation of AICD level up to 5 uM after 24 hrs by ELISA; assay type: cell-based
SH-SY5Y [25] = test: Inhibition of autophagy in human SH-SY5Y cells harboring wild type APP695 assessed as increase in p62 expression up to 5 uM after 24 hrs in presence of autophagic inhibitor BafA1 by DAPI staining based immunofluorescence assay; assay type: functional, cell-based; in short: as §3
Beta-secretase 1 [26] = biological target: T1, Beta-secretase 1; test: Inhibition of BACE1 in human SH-SY5Y cells harboring wild type APP695 assessed as reduction in sAPPbeta level up to 5 uM after 24 hrs by DAPI staining based electro-chemiluminescence immunoassay; assay type: cell-based

T1 sequence (P56817 whole entry): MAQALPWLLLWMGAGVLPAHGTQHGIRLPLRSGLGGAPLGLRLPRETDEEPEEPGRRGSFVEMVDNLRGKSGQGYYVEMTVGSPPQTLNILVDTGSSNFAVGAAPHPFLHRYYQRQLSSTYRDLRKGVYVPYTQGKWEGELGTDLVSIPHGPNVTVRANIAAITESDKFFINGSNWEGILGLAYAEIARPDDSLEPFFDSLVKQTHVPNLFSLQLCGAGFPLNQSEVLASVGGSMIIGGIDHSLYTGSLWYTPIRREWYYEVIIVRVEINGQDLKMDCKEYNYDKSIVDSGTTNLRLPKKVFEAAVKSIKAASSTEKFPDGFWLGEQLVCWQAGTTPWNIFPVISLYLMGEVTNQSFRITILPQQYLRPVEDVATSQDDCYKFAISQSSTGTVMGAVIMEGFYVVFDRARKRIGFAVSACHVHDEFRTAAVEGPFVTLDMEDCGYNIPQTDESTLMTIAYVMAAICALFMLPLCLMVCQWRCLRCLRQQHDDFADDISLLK
Beta-secretase 1 (Mus musculus), sequence (P56818 whole entry): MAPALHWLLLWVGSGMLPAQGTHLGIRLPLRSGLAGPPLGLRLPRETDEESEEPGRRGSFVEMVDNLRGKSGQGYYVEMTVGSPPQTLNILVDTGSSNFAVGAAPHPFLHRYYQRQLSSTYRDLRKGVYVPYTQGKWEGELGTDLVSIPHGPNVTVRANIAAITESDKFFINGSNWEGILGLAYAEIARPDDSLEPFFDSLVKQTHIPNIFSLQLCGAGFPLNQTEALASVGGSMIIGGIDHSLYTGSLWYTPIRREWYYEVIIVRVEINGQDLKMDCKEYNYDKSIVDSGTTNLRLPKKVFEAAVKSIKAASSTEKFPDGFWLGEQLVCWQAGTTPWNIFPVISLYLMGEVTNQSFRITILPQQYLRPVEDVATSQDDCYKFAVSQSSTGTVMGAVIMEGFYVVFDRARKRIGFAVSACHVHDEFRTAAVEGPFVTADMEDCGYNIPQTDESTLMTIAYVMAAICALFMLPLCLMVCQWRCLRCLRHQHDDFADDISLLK

SMILES: CN(C)Cc1ccccc1-c1ccc(NCCCN2CCCCC2)c(OCCN2CCCCC2)c1
- inhibition (Primary neuron [4]): Active
- inhibition (Primary neuron [5]): Active
- Activity [6]: 130%
- fold change (FC) (Beta-secretase 1 [7]): 30
- inhibition [8]: Active
- inhibition [9]: Active
- inhibition (Beta-secretase 1 [10]): Active
- inhibition (SH-SY5Y [11]): Active
- Activity (SH-SY5Y [12]): 476%
- inhibition (Beta-secretase 1 [13]): Active
- Activity [14]: Non-Toxic
- fold change (FC) (Beta-secretase 1 [15]): 40
- Activity (Beta-secretase 1 [16]): 221%
- inhibition (Beta-secretase 1 [17]): Active
- Activity (SH-SY5Y [18]): Non-Toxic
- IC50 (Beta-secretase 1 [1]): 2800 nM
- inhibition (Primary neuron [19]): Active
- inhibition (SH-SY5Y [20]): Active
- inhibition (Primary neuron [21]): Active
- Activity (SH-SY5Y [22]): 591%
- inhibition (Beta-secretase 1 [23]): < 10%
- inhibition (Beta-secretase 1 [24]): Active
- fold change (FC) (Beta-secretase 1 [2]): 6.4
- inhibition (SH-SY5Y [25]): Active
- inhibition (Beta-secretase 1 [26]): Active
- fold change (FC) (Beta-secretase 1 [3]): 3.6

SMILES: c1ccc(-c2ccc(NCCCN3CCCCC3)c(OCCN3CCCCC3)c2)cc1
- IC50 (Beta-secretase 1 [1]): 5200 nM
- fold change (FC) (Beta-secretase 1 [2]): 2.4
- fold change (FC) (Beta-secretase 1 [3]): 2.1

Second part, the compound after the results:

- IC50 (Beta-secretase 1 [1]): 2600 nM
- fold change (FC) (Beta-secretase 1 [2]): 4.3
- fold change (FC) (Beta-secretase 1 [3]): 2.7
SMILES: c1ccc(-c2ccc(NCCCN3CCCCC3)c(OCCN3CCCCC3)c2)c(CN2CCCCC2)c1

- IC50 (Beta-secretase 1 [1]): 2100 nM
- fold change (FC) (Beta-secretase 1 [2]): 2.6
- fold change (FC) (Beta-secretase 1 [3]): 2.5
SMILES: c1cc(-c2ccc(NCCCN3CCCCC3)c(OCCN3CCCCC3)c2)ccc1CN1CCCCC1

- IC50 (Beta-secretase 1 [1]): 3900 nM
- fold change (FC) (Beta-secretase 1 [2]): 0.9
- fold change (FC) (Beta-secretase 1 [3]): 0.8
SMILES: CN(C)Cc1ccccc1-c1ccc(NCCCN2CCCCC2)cc1
